In ChEMBL document CHEMBL1137100, “Design, synthesis, and antiviral activity of certain 3-substituted 2,5,6-trichloroindole nucleosides” (J Med Chem, 2004):

Experiments:
Human alphaherpesvirus 1 = experiment: Inhibitory concentration required against herpes simplex virus type-1 (HSV-1) expressed in BSC-1 cells was determined by ELISA assay; type: functional, organism-based; details: Human alphaherpesvirus 1, BSC-1
Procedure, shortened: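 HSV-1 KOS strain. BSC-1 cells, 10 000 per well in MEM(E) with 10% calf serum, incubated overnight at 37 °C, then drug plus virus at 100 pfu/well, quadruplicate wells, 3 days at 37 °C. Detection with HRP-conjugated rabbit anti-HSV-1 antibody and TMB substrate, stopped with H₂SO₄ after 15 min, absorbance at 450 and 570 nm. IC50 by regression vs log10 concentration; acyclovir as positive control.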

[1] = Cytotoxicity against KB cells was determined by crystal violet staining and spectrophotometric quantitation of dye eluted from stained cells; type: functional, cell-based
Procedure, shortened: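 KB cells seeded at 3000–5000 per well, incubated overnight at 37 °C, then exposed to compound at six to eight concentrations for 48 h at 37 °C in CO₂ (two population doublings). Fixed with 95% ethanol, stained with 0.1% crystal violet, dye eluted with acidified ethanol, read at 570 nm. IC50 by linear regression of % inhibition vs log10 concentration.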

HFF = experiment: Cytotoxicity produced in stationary HFF cells was determined by microscopic inspection of uninfected cells; type: functional, cell-based; details: Homo sapiens
Procedure, shortened: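 Uninfected stationary HFF cells inspected microscopically for cytotoxicity, scored at the time of HCMV plaque enumeration (7–10 days at 37 °C), duplicate wells. Compounds from 10 mg/mL DMSO stocks diluted in growth medium. IC50 from linear regression of % inhibition vs log10 concentration.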

Human betaherpesvirus 5 = experiment: Inhibitory concentration required against human cytomegalovirus (HCMV) expressed in HFF cells was determined by plaque reduction assay; type: functional, organism-based; details: Human betaherpesvirus 5, HFF
Procedure, shortened: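 HCMV Towne strain, isolate P₀. HFF monolayers infected with about 100 pfu per cm²; after adsorption, compound (diluted from 10 mg/mL DMSO stock) added at four to eight concentrations in duplicate wells. Incubated 7–10 days at 37 °C, fixed and stained with crystal violet, plaques counted microscopically. IC50 from regression of % plaque reduction vs log10 concentration; ganciclovir as positive control.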

Structure (SMILES) | IC50 (Human alphaherpesvirus 1) [µM] | IC50 [1] [µM] | IC50 (HFF) [µM] | IC50 (Human betaherpesvirus 5) [µM]
COC(=O)OC[C@H]1OC(n2c(Cl)c(C=O)c3cc(Cl)c(Cl)cc32)C(O)[C@@H]1O (single isomer, unassigned) | 15 | 50 | 32 | 0.2
CC(=O)c1c(Cl)n(C2O[C@H](CO)[C@@H](O)C2O)c2cc(Cl)c(Cl)cc12 (single isomer, unassigned) | 20 | 50 | > 100 | 0.31
CC(=O)OC[C@H]1OC(n2c(Br)c(C=O)c3cc(Cl)c(Cl)cc32)[C@H](O)[C@@H]1O (some centres not stated) | 15 | 40 | 32 | 0.32
CC(=O)OC[C@H]1OC(n2c(Cl)c(C=O)c3cc(Cl)c(Cl)cc32)[C@H](O)[C@@H]1O (some centres not stated) | 20 | 35 | 32 | < 0.1
CCCC(=O)OC[C@H]1OC(n2c(Cl)c(C=O)c3cc(Cl)c(Cl)cc32)C(O)[C@@H]1O (single isomer, unassigned) | 9 | 40 | 32 | 0.25
O=Cc1c(Cl)n(C2O[C@H](CO)[C@@H](O)C2O)c2cc(Cl)c(Cl)cc12 (single isomer, unassigned) | 40 | 45 | 45 | 0.23
OC[C@H]1OC(n2c(Cl)c(-c3ccsc3)c3cc(Cl)c(Cl)cc32)C(O)[C@@H]1O (single isomer, unassigned) | 45 | 60 | > 100 | 31
OC[C@H]1OC(n2c(Cl)c(-c3ccco3)c3cc(Cl)c(Cl)cc32)C(O)[C@@H]1O (single isomer, unassigned) | 50 | 80 | 32 | 42
Nc1nc2c(ncn2COC(CO)CO)c(=O)[nH]1 [GANCICLOVIR] |  | > 100 | > 100 | 
CC(=O)OC[C@H]1OC(n2c(Cl)c(C#N)c3cc(Cl)c(Cl)cc32)C(O)[C@@H]1O (single isomer, unassigned) | 50 | 70 | 32 | 2.5
OC[C@H]1OC(n2c(Cl)c(I)c3cc(Cl)c(Cl)cc32)C(O)[C@@H]1O (single isomer, unassigned) | 20 | 65 | 32 | 12
N#Cc1c(Cl)n(C2O[C@H](CO)[C@@H](O)C2O)c2cc(Cl)c(Cl)cc12 (single isomer, unassigned) | 15 | 65 | 32 | 0.55
CCC(=O)c1c(Cl)n(C2O[C@H](COC(C)=O)[C@@H](O)C2O)c2cc(Cl)c(Cl)cc12 (single isomer, unassigned) | 15 | 100 | > 100 | 3.2
O=C(c1c(Cl)n(C2O[C@H](CO)[C@@H](O)C2O)c2cc(Cl)c(Cl)cc12)C(F)(F)F (single isomer, unassigned) | 15 | 20 | 32 | 6.2
CCC(=O)OC[C@H]1OC(n2c(Cl)c(C=O)c3cc(Cl)c(Cl)cc32)C(O)[C@@H]1O (single isomer, unassigned) | 10 | 50 | 32 | 0.22
OC[C@H]1OC(n2c(Cl)c(Cl)c3cc(Cl)c(Cl)cc32)C(O)[C@@H]1O (single isomer, unassigned) | 45 | 80 | 32 | 38
CCC(=O)c1c(Cl)n(C2O[C@H](CO)[C@@H](O)C2O)c2cc(Cl)c(Cl)cc12 (single isomer, unassigned) | 20 | 100 | > 100 | 2.5
O=CCc1c(Cl)n(C2O[C@H](CO)[C@@H](O)C2O)c2cc(Cl)c(Cl)cc12 (single isomer, unassigned) | > 100 | 70 | > 100 | 4
OC[C@H]1O[C@@H](n2c(Cl)nc3cc(Cl)c(Cl)cc32)C(O)[C@@H]1O (single isomer, unassigned) |  | 210 |  | 2.9
O=Cc1c(Br)n(C2O[C@H](CO)[C@@H](O)C2O)c2cc(Cl)c(Cl)cc12 (single isomer, unassigned) | 20 | 50 | 32 | 0.32
OC[C@H]1O[C@@H](n2c(Br)nc3cc(Cl)c(Cl)cc32)C(O)[C@@H]1O (single isomer, unassigned) | 130 | > 100 |  | 0.7
Cc1c(Cl)n(C2O[C@H](CO)[C@@H](O)C2O)c2cc(Cl)c(Cl)cc12 (single isomer, unassigned) | 70 | > 100 | 32 | 32
CC(=O)OC[C@H]1OC(n2c(Cl)c(C(C)=O)c3cc(Cl)c(Cl)cc32)C(O)[C@@H]1O (single isomer, unassigned) | 20 | 40 | 32 | 0.3
